Results as given in PMC10128457 (Pharmaceutical Biology, 2023).
In brackets after ≈: the same amount, converted by molar mass.

Test system: H. pylori
Assay: In vitro assay against Helicobacter pylori, broth micro-well dilution method
Assay type: cell-based
Conditions: Helicobacter pylori, read-out: Mean of H. pylori inhibitory % MIC
Outline: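 Test compound and clarithromycin (positive control) dissolved in DMSO and tested in 96-well plates at 125–0.24 µg against an H. pylori inoculum suspension. Readout: MTT colour at 620 nm on a microplate reader. MIC is the lowest concentration with no change in MTT colour. MIC90 (90% inhibition) is calculated from dose-response curves. Determinations done three times.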

SMILES	MIC
O=C(O)c1ccc(O)cc1 [Compound 10, p-hydroxybenzoic acid]	0.48 µg/mL (≈ 3.48 µM)
COC(=O)c1ccc(O)cc1 [Compound 9, methylparaben]	1.95 µg/mL (≈ 12.8 µM)
COc1ccc(-c2cc(=O)c3c(O)cc(O[C@@H]4O[C@H](CO)[C@@H](O)[C@H](O)[C@H]4O)cc3o2)cc1O [Compound 8, diosmetin-7-O-β-D-glucopyranoside]	0.98 µg/mL (≈ 2.12 µM)
COc1cc([C@H]2OC[C@H]3[C@@H]2CO[C@@H]3c2cc(OC)c(O)c(OC)c2)cc(OC)c1O [Compound 4, syringaresinol]	0.98 µg/mL (≈ 2.34 µM)
CC[C@H]1OC(=O)[C@H](C)[C@@H](O[C@H]2C[C@@](C)(OC)[C@@H](O)[C@H](C)O2)[C@H](C)[C@@H](O[C@@H]2O[C@H](C)C[C@H](N(C)C)[C@H]2O)[C@](C)(OC)C[C@@H](C)C(=O)[C@H](C)[C@@H](O)[C@]1(C)O [Clarithromycin, clarithromycin, reference compound]	1.95 µg/mL (≈ 2.61 µM)
O=c1cc(-c2ccc(O)cc2)oc2cc(O)cc(O)c12 [Compound 6, apigenin]	1.95 µg/mL (≈ 7.22 µM)

Same assay, conditions: Table 2

SMILES	anti-H. pylori activity (in words)
COc1cc(-c2cc(=O)c3c(O)cc(O)cc3o2)ccc1O [Compound 5, chrysoeriol]	moderate to low inhibitory activities
C=C[C@@]1(C)C=C2CC[C@@H]3[C@](C)(CCC[C@@]3(C)C(=O)O)[C@H]2CC1 [Compound 2, pimaric acid]	moderate to low inhibitory activities
O=c1cc(-c2ccc(O)c(O)c2)oc2cc(O)cc(O)c12 [Compound 7, luteolin]	moderate to low inhibitory activities
